Measurements: ChEMBL document CHEMBL3758111, “DFT Calculations and ROESY NMR Data for the Diastereochemical Characterization of Cytotoxic Tetraterpenoids from the Oleoresin of Abies balsamea” (J Nat Prod, 2015)

Columns and labels:
A549 = test: Cytotoxicity against human A549 cells assessed as growth inhibition after 48 hrs by resazurin assay; format: functional, cell-based; conditions: A549, 48 h
Method in brief: (§1)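 Human lung carcinoma A549, colon adenocarcinoma DLD-1 and normal skin fibroblast WS1 cells were tested by resazurin reduction, following an earlier-published protocol. Values are IC50, the concentration inhibiting 50% of cell growth. Etoposide served as the positive control.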

[1] = Cytotoxicity against human DLD1 cells assessed as growth inhibition after 48 hrs by resazurin assay; format: functional, cell-based; conditions: DLD-1, 48 h; method in brief: as §1
[2] = Cytotoxicity against human WS1 cells assessed as growth inhibition after 48 hrs by resazurin assay; format: cell-based; conditions: WS1, 48 h; method in brief: as §1

SMILES | IC50 (A549) [µM] | IC50 [1] [µM] | IC50 [2] [µM]
C=C(C)[C@@H]1CC=C2[C@@H](CC[C@]23C(=C)CC[C@@]3(C)[C@H](C)CC(=O)[C@@H]2CC(CCC=C(C)C)=CC[C@@]2(C)C(=O)O)[C@@]1(C)CCC(=O)O | > 10 | > 10 | > 10
C=C(C)[C@@H]1C=CC2=C3CC[C@@](C)([C@H](C)CC(=O)[C@@H]4CC=C(CCC=C(C)C)C[C@@]4(C)C(=O)O)[C@]3(C)CC[C@H]2[C@@]1(C)CCC(=O)OC | 6.7 | > 10 | > 10
C=C(C)[C@@H]1C=CC2=C3CC[C@@](C)([C@H](C)CC(=O)[C@H]4CC(CCC=C(C)C)=CC[C@]4(C)C(=O)O)[C@]3(C)CC[C@H]2[C@@]1(C)CCC(=O)O | 9 | > 10 | > 10
COc1cc([C@@H]2c3cc4c(cc3[C@@H](O[C@@H]3O[C@@H]5CO[C@@H](C)O[C@H]5[C@H](O)[C@H]3O)[C@H]3COC(=O)[C@H]23)OCO4)cc(OC)c1O [ETOPOSIDE] | 1.7 | 2 | > 10
C=C(C)[C@@H]1CC=C2[C@@H](CC[C@]3(C)[C@@H]([C@H](C)CC(=O)[C@@H]4CC=C(CCC=C(C)C)C[C@@]4(C)C(=O)O)CC[C@@]23C)[C@@]1(C)CCC(=O)O | > 10 | > 10 | > 10
C=C(C)[C@@H]1C=CC2=C3CC[C@@](C)([C@H](C)CC(=O)[C@H]4CC=C(CCC=C(C)C)C[C@]4(C)C(=O)O)[C@]3(C)CC[C@H]2[C@@]1(C)CCC(=O)O | > 10 | > 10 | > 10
C=C(C)[C@@H]1CC=C2[C@@H](CC[C@]23C(=C)CC[C@@]3(C)[C@H](C)CC(=O)[C@H]2CC(CCC=C(C)C)=CC[C@]2(C)C(=O)O)[C@@]1(C)CCC(=O)O | > 10 | > 10 | > 10
C=C(C)[C@@H]1C=CC2=C3CC[C@@](C)([C@H](C)CC(=O)[C@@H]4CC(CCC=C(C)C)=CC[C@@]4(C)C(=O)O)[C@]3(C)CC[C@H]2[C@@]1(C)CCC(=O)O | > 10 | > 10 | > 10
C=C(C)[C@@H]1C=CC2=C3CC[C@@](C)([C@H](C)CC(=O)[C@@H]4CC=C(CCC=C(C)C)C[C@@]4(C)C(=O)O)[C@]3(C)CC[C@H]2[C@@]1(C)CCC(=O)O | 10 | > 10 | > 10
C=C(C)[C@@H]1CC=C2[C@@H](CC[C@]23C(=C)CC[C@@]3(C)[C@H](C)CC(=O)[C@H]2CC(CCC=C(C)C)=CC[C@]2(C)C(=O)O)[C@@]1(C)CCC(=O)OC | 7.2 | > 10 | > 10
